Consider one compound from BindingDB's records for doi:10.1021/jm030916r (Uppsala University, 2004).

Assay [1] concerns the target T1, Thioredoxin reductase 3 (Homo sapiens, UniProt Q86VQ6).
T1 sequence (Q86VQ6 whole entry): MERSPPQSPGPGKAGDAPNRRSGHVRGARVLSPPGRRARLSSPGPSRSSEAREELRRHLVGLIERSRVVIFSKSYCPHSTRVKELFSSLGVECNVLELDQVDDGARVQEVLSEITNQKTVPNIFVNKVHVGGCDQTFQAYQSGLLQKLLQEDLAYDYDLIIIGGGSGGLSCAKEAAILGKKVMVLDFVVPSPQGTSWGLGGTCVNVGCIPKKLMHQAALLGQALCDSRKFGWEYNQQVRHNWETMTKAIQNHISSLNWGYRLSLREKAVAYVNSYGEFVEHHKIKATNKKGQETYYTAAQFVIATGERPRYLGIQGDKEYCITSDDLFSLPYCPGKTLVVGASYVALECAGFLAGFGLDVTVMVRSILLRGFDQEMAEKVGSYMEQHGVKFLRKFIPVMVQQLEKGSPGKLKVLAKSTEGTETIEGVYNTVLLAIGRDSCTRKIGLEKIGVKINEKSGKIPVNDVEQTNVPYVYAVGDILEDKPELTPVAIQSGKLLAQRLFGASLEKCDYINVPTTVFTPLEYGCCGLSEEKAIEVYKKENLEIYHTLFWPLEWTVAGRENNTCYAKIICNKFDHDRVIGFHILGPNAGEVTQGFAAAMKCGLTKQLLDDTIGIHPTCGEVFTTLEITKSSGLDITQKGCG
As to the kind of experiment: Inhibition of thioredoxin reductase. The method, boiled down:
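TrxR-only activity in HE buffer (100 mM HEPES pH 7.2, 5 mM EDTA) with 1.0 μM TrxR, 10 mM DTNB, 1 mM NADPH and inhibitor (final). Compound and enzyme added first, reaction started with NADPH/DTNB at 37 °C. OD 412 nm read every 10 s for initial linear rates. IC50 is 50% inhibition of thionitrobenzoate formation.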

Assay [2] addresses T1, Thioredoxin reductase 3. As to the kind of experiment: Inhibition of thioredoxin reductase in the presence of thioredoxinand insulin. The method, boiled down: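 Insulin reduction coupled to Trx/TrxR, final concentrations: 100 mM HEPES pH 7.2, 5 mM EDTA, 1 mM NADPH, 1.0 μM TrxR, 0.8 μM Trx, 2.5 mg/mL bovine insulin plus inhibitor. 30 min at 37 °C, stopped with 6 M guanidine HCl/50 mM Tris pH 8.0/10 mM DTNB, absorbance at 412 nm. IC50 for 50% inhibition of thionitrobenzoate formation.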

pIC50: −log10 of the molar value.

What is called pIC50 is −log10 of the IC50, conventionally taken in molar units. For `OCC1O[C@@H]2O[C@@H]3C(C[Te]c4ccccc4)O[C@H](O[C@@H]4C(CO)O[C@H](O[C@@H]5C(CO)O[C@H](O[C@@H]6C(CO)O[C@@H](O[C@@H]7C(CO)O[C@H](O[C@@H]8C(CO)O[C@H](O[C@H]1C(O)C2O)C(O)C8O)C(O)C7O)C(O)C6O)C(O)C5O)C(O)C4O)C(O)C3O` (some centres not stated), the negative logarithm of the IC50 (pIC50) was 4.75 in assay [1] and 4.74 in assay [2].
